Results as given in paper PMC9621298 (Journal of Enzyme Inhibition and Medicinal Chemistry, 2022).
Entries after “also recorded” stand apart in the source; their conditions may differ.

What was measured:
Siah1 [1] = molecular target: T1, Siah1 (Homo sapiens, UniProt Q8IUQ4); test: Surface plasmon resonance; type: binding; settings: details are not reported
T1 sequence (Q8IUQ4 1-282): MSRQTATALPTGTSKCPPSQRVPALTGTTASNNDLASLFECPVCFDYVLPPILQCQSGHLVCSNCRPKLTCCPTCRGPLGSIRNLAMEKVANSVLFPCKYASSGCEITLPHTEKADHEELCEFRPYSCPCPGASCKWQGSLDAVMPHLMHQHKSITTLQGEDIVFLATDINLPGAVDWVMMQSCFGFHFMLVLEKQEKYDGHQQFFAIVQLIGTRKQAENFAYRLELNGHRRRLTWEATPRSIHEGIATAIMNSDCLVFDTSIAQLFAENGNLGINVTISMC

Siah1 [2] = molecular target: T1, Siah1; test: In vitro pull-down assay with biotin-attached E3 ligase ligands; settings: tested as biotin-attached 5 and 6; no binding to AIMP2-DX2
AIMP2-DX2 [3] = molecular target: T2, AIMP2-DX2 (Homo sapiens, UniProt Q13155); test: Screening: luminescence of luciferase-tagged AIMP2-DX2 in A549 cells; type: cell-based; settings: 4 µM, 24 h
T2 sequence (Q13155 1-251 isoform Q13155-2): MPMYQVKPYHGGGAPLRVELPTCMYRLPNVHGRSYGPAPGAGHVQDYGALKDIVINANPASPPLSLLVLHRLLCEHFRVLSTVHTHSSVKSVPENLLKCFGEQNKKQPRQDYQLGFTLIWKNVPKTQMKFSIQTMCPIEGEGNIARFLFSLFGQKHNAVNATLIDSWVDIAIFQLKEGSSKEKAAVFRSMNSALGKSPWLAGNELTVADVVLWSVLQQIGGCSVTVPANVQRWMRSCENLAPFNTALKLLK

AIMP2-DX2 [4] = molecular target: T2, AIMP2-DX2; test: Western blotting of AIMP2-DX2 protein level; type: cell-based; settings: Figure 6(A)
Siah1-knockdowned cells = test: MTT cell viability assay with Siah1 knockdown by si-RNA; type: cell-based; settings: Figure 7(A)
How it was run: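 Cells were knocked down for Siah1 with specific si-RNA and then treated with test compound. Viability was read by MTT: 96 h in serum-free medium, MTT for 1.5 h at 37 °C, formazan in DMSO, absorbance at 560 nm. Siah1 and AIMP2-DX2 protein levels were checked by immunoblotting. Three independent repeats.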

[5] = molecular target: T3, binding of Siah1 to AIMP2-DX2 (Homo sapiens, UniProt Q13155+Q8IUQ4); test: Immunoprecipitation assay: cellular binding of AIMP2-DX2 and Siah1; type: cell-based; settings: Figure 5(A)
T3 sequence (Q13155 1-251 isoform Q13155-2): T2 sequence (Q13155 1-251 isoform Q13155-2)
T3 sequence (Q8IUQ4 1-282): T1 sequence (Q8IUQ4 1-282)

AIMP2-DX2 [6] = molecular target: T2, AIMP2-DX2; test: Ubiquitination assay in 293 T cells expressing strep-tagged AIMP2-DX2; type: cell-based; settings: 293 T cells expressing strep-AIMP2-DX2, with MG132
How it was run: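 293 T cells were grown in DMEM with 10% FBS at 37 °C in 5% CO2 and expressed strep-tagged AIMP2-DX2 from the pEXPR-IBA5 vector. AIMP2-DX2 was pulled down on strep-tactin, run on SDS-PAGE and immunoblotted, including with anti-ubiquitin.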

[7] = molecular target: T4, binding of Siah1 and AIMP2-DX2 (Homo sapiens, UniProt Q13155+Q8IUQ4); test: In vitro pull-down assay: binding of Siah1 and AIMP2-DX2; settings: Figure 5(B)
T4 sequence (Q13155 1-251 isoform Q13155-2): T2 sequence (Q13155 1-251 isoform Q13155-2)
T4 sequence (Q8IUQ4 1-282): T1 sequence (Q8IUQ4 1-282)
How it was run: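 Direct binding of the two proteins was tested in vitro by GST pull-down with test compound present. An empty-vector control was included. GST proteins were detected by Coomassie staining.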

AIMP2 = molecular target: T5, AIMP2 (Homo sapiens, UniProt Q13155); test: Western blotting of AIMP2 level; type: cell-based; settings: selectivity versus AIMP2-DX2
T5 sequence (Q13155 1-320): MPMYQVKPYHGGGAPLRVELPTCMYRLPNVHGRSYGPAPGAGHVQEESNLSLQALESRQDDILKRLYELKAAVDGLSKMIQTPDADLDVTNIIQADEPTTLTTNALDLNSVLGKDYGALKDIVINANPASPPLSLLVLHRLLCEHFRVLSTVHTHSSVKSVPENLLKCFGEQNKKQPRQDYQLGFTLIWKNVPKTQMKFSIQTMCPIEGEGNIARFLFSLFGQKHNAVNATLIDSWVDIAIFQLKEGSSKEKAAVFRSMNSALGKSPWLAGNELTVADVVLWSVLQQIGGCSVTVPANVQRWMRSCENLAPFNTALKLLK

What does the source list for `Nc1cccc2c1C(=O)N(C1CCC(=O)NC1=O)C2=O` (centres unmarked) [Compound 4, pomalidomide]?
binding affinity with Siah1 (SPR) (Siah1 [1]): most favourable; also recorded: some degree of binding affinity; binding to Siah1 (in vitro pull-down) (Siah1 [2]): specifically bind to Siah1

How did the “inhibitory activity on AIMP2-DX2 (in words)” value (“inhibitory activity” below) (AIMP2-DX2 [3]) turn out when `O=C1CCC(N2C(=O)c3cccc(OCCOCCOCCOCCOCCOCc4cn(Cc5ccc(S(=O)(=O)N[C@@H](Cc6c[nH]c7ccccc67)C(=O)Nc6ccc(N7CCOCC7)cc6)cc5)nn4)c3C2=O)C(=O)N1` (stereo partly drawn) [Compound 16, (2S)-2-((4-((4–(16-((2–(2,6-dioxopiperidin-3-yl)-1,3-Dioxoisoindolin-4-yl)oxy)-2,5,8,11,14-pentaoxahexadecyl)-1H-1,2,3-triazol-1-yl)methyl)phenyl)sulfonamido)-3-(1H-indol-3-yl)-N-(4-morpholinophenyl)propanamide] was run?
The value was “very poor inhibitory activities”.

`O=C1CCC(N2C(=O)c3cccc(NC(=O)CCOCCOCCOCCOCc4cn(Cc5ccc(S(=O)(=O)N[C@@H](Cc6c[nH]c7ccccc67)C(=O)Nc6ccc(N7CCOCC7)cc6)cc5)nn4)c3C2=O)C(=O)N1` (stereo partly drawn) [Compound 21, 1–(1-(4-(N-((S)-3-(1H-Indol-3-yl)-1-((4-morpholinophenyl)amino)-1-oxopropan-2-yl)sulfamoyl)benzyl)-1H-1,2,3-triazol-4-yl)-N-(2–(2,6-dioxopiperidin-3-yl)-1,3-dioxoisoindolin-4-yl)-2,5,8,11-tetraoxatetradecan-14-amide] was tested. Which “inhibitory activity” value (AIMP2-DX2 [3]) did it give?
Its value is “very poor inhibitory activities”.

With `O=C1CCC(N2C(=O)c3cccc(NC(=O)CCOCCOCCOCCOCCOCc4cn(Cc5ccc(S(=O)(=O)N[C@@H](Cc6c[nH]c7ccccc67)C(=O)Nc6ccc(N7CCOCC7)cc6)cc5)nn4)c3C2=O)C(=O)N1` (stereo partly drawn) [Compound 22, 1–(1-(4-(N-((S)-3-(1H-Indol-3-yl)-1-((4-morpholinophenyl)amino)-1-oxopropan-2-yl)sulfamoyl)benzyl)-1H-1,2,3-triazol-4-yl)-N-(2–(2,6-dioxopiperidin-3-yl)-1,3-dioxoisoindolin-4-yl)-2,5,8,11,14-pentaoxaheptadecan-17-amide] as the compound, how does the “inhibitory activity” value (AIMP2-DX2 [3]) read?
Its value is “very poor inhibitory activities”.

`O=C1CCC(N2C(=O)c3cccc(NC(=O)CCOCCOCCOCCOCCOCCOCc4cn(Cc5ccc(S(=O)(=O)N[C@@H](Cc6c[nH]c7ccccc67)C(=O)Nc6ccc(N7CCOCC7)cc6)cc5)nn4)c3C2=O)C(=O)N1` (stereo partly drawn) [Compound 23, 1–(1-(4-(N-((S)-3-(1H-Indol-3-yl)-1-((4-morpholinophenyl)amino)-1-oxopropan-2-yl)sulfamoyl)benzyl)-1H-1,2,3-triazol-4-yl)-N-(2–(2,6-dioxopiperidin-3-yl)-1,3-dioxoisoindolin-4-yl)-2,5,8,11,14,17-hexaoxaicosan-20-amide] was tested. Which “inhibitory activity” value (AIMP2-DX2 [3]) did it give?
Its value is “very poor inhibitory activities”.

Which “inhibitory activity” value (AIMP2-DX2 [3]) does the source give for `O=C1CCC(N2C(=O)c3cccc(NC(=O)COCCOCCOCCOCCOCCNC(=O)c4ccc(S(=O)(=O)N[C@@H](Cc5c[nH]c6ccccc56)C(=O)Nc5ccc(N6CCOCC6)cc5)cc4)c3C2=O)C(=O)N1` (stereo partly drawn) [Compound 31, 4-(N-((S)-3-(1H-Indol-3-yl)-1-((4-morpholinophenyl)amino)-1-oxopropan-2-yl)sulfamoyl)-N-(17-((2–(2,6-dioxopiperidin-3-yl)-1,3-dioxoisoindolin-4-yl)amino)-17-oxo-3,6,9,12,15-pentaoxaheptadecyl)benzamide] here?
Its value is “very poor inhibitory activities”.

With `Cc1ccc(S(=O)(=O)N[C@@H](Cc2c[nH]c3ccccc23)C(=O)Nc2ccc(N3CCN(C(=O)CCOCCNc4cccc5c4C(=O)N(C4CCC(=O)NC4=O)C5=O)CC3)cc2)cc1` (stereo partly drawn) [Compound 45, (2S)-N-(4–(4-(3–(2-((2–(2,6-Dioxopiperidin-3-yl)-1,3-dioxoisoindolin-4-yl)amino)ethoxy)propanoyl)piperazin-1-yl)phenyl)-3-(1H-indol-3-yl)-2-((4-methylphenyl)sulfonamido)propanamide] as the compound, how does the “level of AIMP2-DX2 protein” value (AIMP2-DX2 [4]) read?
The value was “specifically decreased”.

What about the cell viability (Siah1-knockdowned cells; Siah1 knocked down using specific si-RNA) of the same compound?
Its cell viability is “no significant difference in cell viability”.

And the cell viability (Siah1-knockdowned cells; Siah1 not knocked down)?
Its cell viability is “efficiently reduced cell viability”.

What about the “endogenous binding of Siah1 to AIMP2-DX2 (immunoprecipitation)” value [5] of the same compound?
Its value is “enhances the endogenous binding of Siah1 to AIMP2-DX2 in a dose-dependent manner”.

And the “ubiquitination of AIMP2-DX2” value (AIMP2-DX2 [6])?
The value was “induced”.

And the “binding of Siah1 and AIMP2-DX2 (in vitro pull-down)” value [7]?
Its value is “direct effect on binding of two proteins”.

And the “effect on AIMP2” value (AIMP2)?
Its value is “without any effect on AIMP2”.
